Source: PubChem (several laboratories)
S1P4 agonist: S1P4 receptor agonists, primary screen, cell-based; S1P4-expressing cell line, agonist reporter assay; AID 1509, 2009; 220,000 compounds, 0.35% hits; Sphingosine 1-phosphate receptor 4 (Homo sapiens), O95977; activation, % at 4.98 µM; in the data active = activation above about 11%;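 note: 0% = DMSO vehicle and 100% = reference agonist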
S1P3 antagonist: S1P3 receptor antagonists, primary screen, cell-based; AID 485, 2006; 170,000 compounds, 0.27% hits; Sphingosine 1-phosphate receptor 3 (Homo sapiens), Q99500; inhibition, % at 4.98 µM; CHO S1P3 NFAT-BLA reporter, FRET fluorescence, antagonist mode;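 active = inhibition above the plate cutoff, the mean inhibition of test wells on that plate plus 3 SD, cut at about 28% in these data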;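 note: cells challenged with S1P at its EC80 of 0.8 µM; blue over green emission ratio from cleaved BLA substrate after 4 h stimulation; 0% = S1P-stimulated wells and 100% = unstimulated DMSO-only wells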
S1P4 antagonist: S1P4 receptor antagonists, primary screen, cell-based | inhibition, % at 4.98 µM | AID 1510, 2009 | S1P4-expressing cells, antagonist mode, reporter read-out | 220,000 compounds, 0.26% hits; in the data active = inhibition above about 29%;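 note: 0% = wells stimulated with agonist and 100% = vehicle wells without agonist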
Mdm2 ligase inh: MDM2-luciferase reporter signal enhancers, primary screen, MDM2 E3 ligase inhibitor project, cell-based, luminescence, 1536-well; E3 ubiquitin-protein ligase Mdm2 (Homo sapiens), Q00987; cell-based MDM2 ubiquitination luciferase reporter, 2 h; 0 = plate control, 100 = twice control, blank-subtracted; signal enhancement, % at 5 µM; 210,000 compounds, 0.11% hits;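 active = signal enhancement of 30% or more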;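 note: luminescence tracks abundance of the self-degrading MDM2-luciferase fusion protein; higher signal means inhibition of MDM2 E3 ligase activity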
Target sequence (Q00987 whole entry, looked up, the tested form may be a part): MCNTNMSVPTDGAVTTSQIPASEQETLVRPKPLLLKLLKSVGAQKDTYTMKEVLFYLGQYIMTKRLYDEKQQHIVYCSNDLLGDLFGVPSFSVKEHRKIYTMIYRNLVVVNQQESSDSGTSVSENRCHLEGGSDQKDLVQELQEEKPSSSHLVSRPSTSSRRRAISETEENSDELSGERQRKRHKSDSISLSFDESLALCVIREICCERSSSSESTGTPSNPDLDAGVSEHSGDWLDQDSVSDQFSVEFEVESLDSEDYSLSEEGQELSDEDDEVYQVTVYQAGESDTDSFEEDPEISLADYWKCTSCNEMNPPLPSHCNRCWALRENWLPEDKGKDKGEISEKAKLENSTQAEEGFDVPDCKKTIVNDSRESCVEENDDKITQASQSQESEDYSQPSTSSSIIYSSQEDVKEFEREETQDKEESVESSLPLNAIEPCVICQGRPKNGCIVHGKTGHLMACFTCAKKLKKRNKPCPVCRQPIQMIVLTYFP
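Assay system: stable mammalian line carrying autodegrading MDM2–luciferase fusion reporter; Input: 2000 cells in each well; Compound dosing: single-point 5 µM; Schedule: 2 h compound exposure at 37 °C; Signal: SteadyLite luciferase luminescence after 15 min room-temperature reagent incubation; Evaluation: % luminescence enhancement versus blank-corrected plate control mean; Benchmarks: plate controls and plate blanks.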
Lmaj promast: Leishmania major promastigote growth inhibition, primary screen; 200,000 compounds, 9% hits; inhibition, % at 10 µM; Leishmania major promastigotes, resazurin fluorescence viability; in the data active = inhibition above about 50%;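 note: promastigotes grown with compound for 44 hours at 28 °C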
Lmaj promast 1uM: Leishmania major promastigote growth inhibition, confirmation, 1 µM repeat of primary hits; inhibition, % at 1 µM; shares compounds with Lmaj promast; 1,100 compounds, 13% hits; L. major promastigote growth, resazurin fluorescence, 48 h;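 active = inhibition above about 50% in both repeat tests, limit read from the data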
* marks the source's active call; other numbers are inactive results; nt = no result given. Only a selection was taken, and hits are over-represented in it overall.

SMILES | S1P4 agonist | S1P3 antagonist | S1P4 antagonist | Mdm2 ligase inh | Lmaj promast | Lmaj promast 1uM
COc1ccc(C2OC(=O)CC2C(=O)NCc2ccccc2Cl)cc1OC (configuration not stated) | 0 | -10 | -19 | -37 | 19 | nt
COC(=O)c1ccccc1NC(=S)NC(NC(=O)COc1ccccc1)C(Cl)(Cl)Cl (configuration not stated) | 1 | nt | -2 | -11 | 99* | 23
Cc1cc(N/N=C(/CCC(=O)O)C(=O)O)nc2ccccc12 | -1 | -7 | -8 | 5 | -12 | nt
Nc1cccc2nc3ccccc3cc12 | 3 | nt | -68 | -1 | 101* | 79*
Cc1ccccc1N/C(SCc1cccc(Br)c1)=C(/C#N)C(N)=O | 3 | 3 | -4 | -12 | 22 | nt
CCOC1(OCC)C(c2ccc(N)cc2)C(C#N)(C#N)C1(OCC)OCC (configuration not stated) | 1 | nt | -6 | -28 | 63* | -2
CNC(=S)/N=C/NOCc1ccc(Cl)cc1Cl | 1 | 10 | -25 | -8 | 58* | 15
Cc1c(Cl)sn(-c2ccc(Cl)cc2)c1=O | 1 | -5 | 24 | -14 | 101* | 100*
CCC(C)NCCOc1ccc(Br)cc1 (configuration not stated) | 0 | nt | -11 | 1 | 82* | -7
O=S(=O)(NCCSc1ccc(Cl)cc1)c1ccc(F)cc1 | 0 | nt | -22 | -4 | 5 | nt
Cc1ccc(NS(=O)(=O)c2cccc([N+](=O)[O-])c2)nc1 | 1 | -27 | -14 | -14 | -12 | nt
O=C(CCl)Nc1cccc(-c2cnc3ccccc3n2)c1 | 1 | nt | 1 | -22 | 100* | 77*
Cc1ccc(S(=O)(=O)N(CC(O)CN2C(=O)NC(C)(C)C2=O)c2ccccc2)cc1 (configuration not stated) | 1 | nt | -4 | -2 | -3 | nt
COc1cccc(N2CCN(C(=O)c3ccc(N4C(=O)NC5CC4(C)Oc4ccccc45)cc3)CC2)c1 (configuration not stated) | 0 | -1 | 0 | 18 | 73* | -10
CC(C)CC(=O)OC1C(N2CCOCC2)c2c(ccc(/C=C/C(=O)N3CCOCC3)c2O)OC1(C)C (configuration not stated) | 1 | -7 | -2 | -13 | 90* | -16
CCOC(=O)c1ccc(NC(=O)CN2C(=O)C(CC)SC(CC)C2=O)cc1 (configuration not stated) | 0 | 9 | -8 | -10 | -4 | nt
COc1cc(NS(=O)(=O)c2ccc(NC(=S)NC(=O)COc3ccccc3OC)cc2)nc(OC)n1 | 1 | 11 | -4 | nt | -5 | nt
Cc1ccc(C23CC4CC(CC(CN)(C4)C2)C3)cc1 | -2 | -11 | 6 | -22 | 100* | 13
O=C(CO/N=C/c1ccc2c(c1)OCO2)Nc1cccc(Br)c1 | -2 | 4 | -16 | -9 | -3 | nt
Cc1ccccc1-n1nnnc1Sc1nnnn1-c1ccccc1 | 0 | nt | 17 | -14 | 100* | 19
O=C(O)CCC(=O)CCC(=O)c1ccc(Cl)cc1 | 1 | nt | -5 | -32 | 3 | nt
O=C1NCC(c2ccccc2)C1C(=O)N/N=C\c1ccc(-c2ccc(Cl)c(Cl)c2)o1 (configuration not stated) | -1 | nt | 17 | -10 | 59* | -11
CCOc1ccc(/C(O)=C2/C(=O)C(=O)N(CC3CCCO3)C2c2cccs2)cc1 (configuration not stated) | 1 | -6 | -17 | 8 | -8 | nt
Cc1nonc1CN(C)C(=O)CC1C(=O)NCCN1Cc1cccc(C(F)(F)F)c1 (configuration not stated) | 1 | 2 | -7 | 0 | -8 | nt
C=C(C)CSc1nc2c(c(=O)[nH]c(=O)n2C)n1CCC(C)C | -1 | 11 | -15 | -15 | -1 | nt
O=[N+]([O-])c1ccc(N2CCN(C(=S)NCc3ccc(Cl)cc3)CC2)cc1 | -1 | 23 | -10 | -21 | 68* | -12
O=C(NC1CCCc2ccccc21)C1CCN(S(=O)(=O)N2CCCCCC2)CC1 (configuration not stated) | 0 | 7 | -20 | 3 | 3 | nt
CCOc1nc(Nc2ccc(OC)cc2)nc(OCC)n1 | -9 | nt | -20 | -21 | 36 | nt
O=C(N1CCN(Cc2ccccc2)CC1)C12CC3CC(CC(C3)C1)C2 | -1 | -1 | -18 | -12 | -1 | nt
CCOc1ccc(S(=O)(=O)N(C)c2ccc(OCC(=O)NCCc3ccc(OC)cc3)cc2)cc1 | -1 | -4 | 1 | nt | nt | nt
